Data from paper PMC2883079 (European Journal of Immunology, 2009).
Where “and” joins values, the source holds several entries; their conditions need not be identical. Equal entries are not always repeated. Where two headings read alike, the source gives them in different places. No end group written: not given here.

B1: CCL19: chemokine, positive control for mDC migration (protein, UniProt Q99731 22-98, looked up)
C-C motif chemokine 19: GTNDAEDCCLSVTQKPIPGYIVRNFHYLLIKDGCRVPAVVFTTLRGRQLCAPPDQPWVERIIQRLQRTSAKMKRRSS

Assays:
[1] = system: HEK293 cells expressing human CCR6; test: Chemotaxis assay, HEK293 cells expressing human CCR6; format: cell-based; details: HEK293 cells overexpressing human CCR6, 5 h
Summary of the method: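 48-well chemotaxis chamber, 5 h. Cells at 5×10^5 per mL in RPMI 1640 with 1% BSA, which also served as diluent and no-peptide control. CCL20 positive control. Migrated cells counted in three random ×400 fields per well, triplicate wells, as mean per field. MI = count at optimal concentration / control count. One-tailed Student's t-test. Representative of at least three experiments.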

[2] = system: immature DC (iDC), bone marrow-derived, 6 days in GM-CSF; test: Chemotaxis assay, iDC cultured in GM-CSF for 6 days; format: cell-based, mouse; details: 1.5 h
mature DC (mDC) = test: Chemotaxis assay, LPS-matured DC; format: cell-based, mouse; details: DC matured 24 h with 100 ng/mL E. coli LPS; 1.5 h
Summary of the method: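 Mouse tibia/femur marrow at 3.75×10^5 cells/mL with GM-CSF supernatant (5%, 500 U/mL), refed day 3. Day 6 cultures then had LPS for 24 h. Phenotyped by flow for CD11c/MHC II, CD86, CD54, Gr1 and B220. 48-well chamber, 1.5 h, RPMI/1% BSA, cells at 5×10^5 per mL. CCL19 positive control. Three ×400 fields per well, triplicate wells, SD over nine counts, one-tailed t-test.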

mouse CD4^+ T cells = test: Chemotaxis assay, mouse CD4+ T cells; format: cell-based; details: 4 h
Summary of the method: (§1)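 In 48-well chemotaxis chambers, cells migrated for 4 h. Human CD4+ cells came from Ficoll–Paque mononuclear cells of donor blood or bone marrow, with CCL20 as positive control. Mouse cells were splenic CD4+ from magnetic positive selection, CD4/CD3-stained, with CXCL12a as control. Cells were at 5×10^5/mL in RPMI 1640/1% BSA, the medium also used to dilute peptides. Three ×400 fields were counted per triplicate well. MI = migrated cells at optimal concentration / peptide-free control. One-tailed t-test.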

human CD4^+ T cells = test: Chemotaxis assay, human CD4+ T cells; format: cell-based; details: for optimal concentration for chemotaxis / migratory index (MI): 4 h; for migratory index (MI): at optimal concentration
Summary of the method: as §1

[3] = cited from earlier work
CD4 T cells = test: Chemotaxis of CD4 T cells; format: cell-based; details: species of cells not stated
Summary of the method: as §1

[4] = system: immature DC (iDC), bone marrow-derived, 7 days in GM-CSF; test: Chemotaxis assay, iDC cultured in GM-CSF for 7 days; format: cell-based, mouse
Summary of the method: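 Mouse tibia/femur marrow cells were seeded at 3.75×10^5/mL in complete medium with 5% (500 U/mL) GM-CSF supernatant, refed on day 3. Loosely adherent cells were harvested on day 6 or day 7. Migration ran 1.5 h in 48-well chambers, cells at 5×10^5/mL in RPMI 1640/1% BSA, with CCL20 as positive control. Three ×400 fields were counted per triplicate well. MI = migrated cells at optimal peptide / control medium. One-tailed t-test, p<0.05.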

Antimicrobial activity = format: cell-based; details: data not shown
neutrophils = test: Chemotaxis assay, peritoneal neutrophils; format: cell-based, mouse; details: at least 90% pure, positive control at 45 ng/mL
Summary of the method: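 Mouse peritoneal neutrophils, identified by morphology and at least 90% pure. Tested in 48-well chemotaxis chambers with N-formylmethionyl leucyl phenylalanine as positive control and RPMI 1640/1% BSA as medium and no-peptide control. Cells at 5×10^5 per mL. Migrated cells counted in three random ×400 fields per well in triplicate wells. Reported as mean per field. One-tailed Student's t-test.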

[5] = d6iDC, p<0.05 vs control medium
[6] = d7iDC, at peak peptide concentration, 1.5 h

Molecule | chemoattraction of CCR6-expressing cells (result in words) [1] | migration of mDC (result in words) (mature DC (mDC)) | optimal / only significant concentration for chemotaxis (mouse CD4^+ T cells) [ng/mL] | optimal concentration for chemotaxis (human CD4^+ T cells) [ng/mL] | migratory index (MI) (human CD4^+ T cells) | further results
CCL20: recognised chemokine ligand for the CCR6 receptor, positive control [reference compound] | can chemoattract these cells | – | – | – | – | –
DPVTCIRNGGICQYRCIGLRHKIGTCGSPFKCCK (also: bicyclic or more (positions not given here)) [Defr1-Y5C] | unable to chemoattract these cells | Neither peptide could induce migration | 100 | 100 | 5.5 | migration of iDC (result in words) [2, 5]: Neither peptide could induce migration; antimicrobial activity (result in words) [3]: poor antimicrobial activity
DPVTYIRNGGIAQYRAIGLRHKIGTAGSPFKCAK (disulfide (positions not given here)) [Defr1-1c^V] | unable to chemoattract these cells | Neither peptide could induce migration | 100 | 100 | 5.5 | migration of iDC (result in words) [2, 5]: Neither peptide could induce migration
DPVTYIRNGGICQYRCIGLRHKIGTCGSPFKCCK (disulfide (positions not given here)) [Defr1] | neither Defr1 nor the six cysteine allele Defb8, can chemoattract these cells | do not show significant migration | 10 | 10 | 8 and 9 | peptide concentration giving peak migration ([2]; d6iDC): 10 ng/mL; migratory index (MI) (mouse CD4^+ T cells; at optimal concentration): 2.5; activity relative to Defr1 Y5C and Defr1-1c^V (peak concentration) (human CD4^+ T cells): tenfold more active; chemoattraction of CD4 T cells (result in words) (CD4 T cells): attracting CD4 T cells; peptide concentration giving peak migration ([4]; d7iDC, 1.5 h): 1 ng/mL; migratory index (MI) [4, 6]: ~3.5; migratory index (MI) ([4]; d7iDC, peptide at 0.1 ng/mL, p<0.05): 2.5; antimicrobial activity (result in words) [3]: potent antimicrobial activity
ELDHCHTNGGYCVRAICPPSARRPGSCFPEKNPCCKYMK (also: bicyclic or more (positions not given here)) [Defb2] | – | do not show significant migration | – | – | – | chemoattraction of CD4 T cells (result in words) (CD4 T cells): attracting CD4 T cells; migration of d7iDC (result in words) ([4]; all concentrations tested, p<0.05 vs control): statistically significant migration; migratory index (MI) [4, 6]: 3.0
EPVSCIRNGGICQYRCIGLRHKIGTCGSPFKCCK (also: bicyclic or more (positions not given here)) [Defb8] | neither Defr1 nor the six cysteine allele Defb8, can chemoattract these cells | – | – | – | – | migration of iDC (result in words) ([2]; iDC, days of culture not stated (Fig. 4A)): can chemoattract iDC; antimicrobial activity (result in words) (Antimicrobial activity): much reduced antimicrobial activity compared with Defr1
N-formylmethionyl leucyl phenyalanine | – | – | – | – | – | migration of neutrophils (result in words) (neutrophils): significant migration
B1 | – | statistically significant migration | – | – | – | –
